Experimental data gathered from unrelated publications.
Protocols differ between the studies behind these lines.
Cell line: MDA-MB-231
Read-out: cell growth or viability

| Compound | test | conditions | quantity | value |
| --- | --- | --- | --- | --- |
| NCCC(=O)Nc1ccccc1/N=c1\cc(-c2ccc3c(c2)OCCO3)oc2cc(F)ccc12 | CCK-8 | 1 µM | inhibition | 52.9% |
| O=C(Nc1ccc(Cl)cc1)Nc1ccc(Oc2nc3ccccc3n3cnnc23)cc1 | MTT | 100 µM, 24 h | viability | 46.6% |
| Cc1ccc(-c2nn(-c3ccccc3)cc2C=Nc2c(N)nc(S)nc2O)cc1 | – | 48 h | CC50 | 14.3 µM |
| NCCC(=O)Nc1ccc(/N=c2\cc(-c3ccc4c(c3)OCO4)oc3ccccc23)cc1 | CCK-8 | 1 µM | inhibition | 5.95% |
| COc1cccc2c1C(=O)c1c(O)c3c(c(O)c1C2=O)C[C@@](O)(C(=O)CO)C[C@@H]3O[C@H]1C[C@H](N)[C@H](O)[C@H](C)O1 | MTT | 72 h | EC50 | 0.022 µM |
| COc1ccc(-c2nn(-c3ccccc3)cc2C=Nc2c(N)nc(S)nc2O)cc1 | – | 48 h | CC50 | > 20 µM |
| O=C(NN=Cc1ccc(Cl)cc1)C1CC(=O)N(c2ccc(F)cc2F)C1 (centres unmarked) | MTT | 72 h | EC50 | 29.9 µM |
| O=C(Nc1ccccc1)Nc1ccc(Oc2nc3ccccc3n3cnnc23)cc1 | MTT | 3.125 µM, 24 h | viability | 100% |
| CCN(N=Cc1ccc(Br)cc1)C(=O)C1CC(=O)N(c2ccc(F)cc2F)C1 (centres unmarked) | MTT | 72 h | EC50 | 32.9 µM |
| COc1ccc2/c(=N/c3ccccc3NC(=O)[C@H](C)N)cc(-c3ccc4c(c3)OCCO4)oc2c1 | CCK-8 | 1 µM | inhibition | 13.8% |
| COc1cccc(NC(=O)Nc2ccc(Oc3nc4ccccc4n4cnnc34)cc2)c1 | MTT | 3.125 µM, 24 h | viability | 91.5% |
